pIC50: −log10 of the molar value. In brackets after ≈: the same amount, converted by molar mass.
Assays:
Mus musculus [1] = assay: Toxicity in mouse assessed as death at 25 to 300 mg/kg, po measured for 3 days; assay type: organism-based; set-up: dose 25-300 mg/kg, route oral; conditions: in vivo, 72 h
In short: (§1)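 Male mice (26-32 g), six per group, fasted overnight and weighed. Compounds given orally as suspension in 1% gum acacia at 25, 50, 100, 200 and 300 mg/kg/day; vehicle control at up to 1 ml/100 g. Mortality recorded after 24 h; weight and deaths followed over 3 days post-dosing.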

Plasmodium berghei [2] = assay: Antimalarial activity against Plasmodium berghei str. ANKA infected in Swiss albino mouse assessed as supression of parasitemia at 0.048 mmol/kg/day, po qd for 3 days by microscopic analysis relative to control; assay type: functional
In short: (§2)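 Four-day suppressive test. Mice were infected iv on day 0 with 0.2 ml of 2 × 10^7 P. berghei ANKA-parasitized erythrocytes from a donor mouse, diluted in saline. From 2 h post-infection they were dosed orally at 0.048 mmol/kg/day for days 0–3, five mice per group. The vehicle was 7% Tween and 3% ethanol in water. On day 4, Giemsa smears were scored over 5 fields of about 100 RBC each. Suppression was calculated relative to the vehicle group, taken as 100%.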

Mus musculus [3] = assay: Toxicity in mouse assessed as change in weight at 25 to 300 mg/kg, po measured for 3 days; assay type: organism-based; set-up: dose 25-300 mg/kg, route oral; conditions: in vivo, 72 h; in short: as §1
[4] = Toxicity in po dosed mouse; assay type: organism-based; conditions: in vivo; in short: as §1
Plasmodium berghei [5] = assay: Antimalarial activity against Plasmodium berghei str. ANKA infected in Swiss albino mouse assessed as parasitemia at 0.048 mmol/kg/day, po qd […] by microscopic analysis relative to control; assay type: functional; in short: as §2
Leishmania aethiopica [6] = assay: Antileishmanial activity against promastigote stage of Leishmania aethiopica after 24 hrs by alamar blue staining-based […]; assay type: functional, organism-based
In short: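 L. aethiopica promastigotes, 3 × 10^6 per well, given compounds from DMSO stocks in three-fold dilutions at 10 to 0.04 µg/ml (final DMSO ≤0.1%), in duplicate, at room temperature (21 ± 1 °C). Alamar blue (resazurin) was added after 24 h and absorbance read 48 h later at 540 and 630 nm. Negative control was parasites, medium and DMSO.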

Leishmania aethiopica [7] = assay: Antileishmanial activity against amastigote stage of Leishmania aethiopica after 72 hrs by resazurin staining-based fluorescence assay; assay type: functional, organism-based
In short: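 Axenic L. aethiopica amastigotes (50 µl of 2 × 10^7 cells/ml) exposed to serial dilutions at final 0.04–10 µg/ml for 72 h at 31 °C, humidified, 5% CO₂. Resazurin was added at 68 h and fluorescence read at 72 h (ex 530/em 590 nm). EC50 from sigmoidal dose–response fits, mean ± SD of triplicate experiments run in duplicate. Controls were medium alone and 1% DMSO.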

Plasmodium berghei [8] = assay: Antimalarial activity against Plasmodium berghei str. ANKA infected in Swiss albino mouse assessed as survival at 0.048 mmol/kg/day, po qd for 3 days by microscopic analysis relative to control; assay type: functional
In short: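 P. berghei ANKA infected mice, 4-day suppressive test. Day 0: 0.2 ml of 2 x 10^7 parasitized erythrocytes given i.v. (donor blood, 20-30% parasitemia, diluted in saline). Oral dosing at 0.048 mmol/kg/day from 2 h post-infection, then days 1-3 at 24 h intervals. Vehicle 7% Tween, 3% ethanol in water. Five mice/group. Survival time recorded per mouse; mean compared with vehicle group.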

Mus musculus [9] = assay: Toxicity in mouse up to 100 mg/kg administered via parenteral route; assay type: organism-based; set-up: dose 100 mg/kg; conditions: in vivo
In short: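 Groups of six mice received intraperitoneal doses of 10, 25, 50, 75 and 100 mg/kg, with propylene glycol as the vehicle control.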

Plasmodium falciparum = assay: Antiplasmodial activity against chloroquine-resistant Plasmodium falciparum RKL9 infected in human RBC assessed as effect on schizont maturation after 24 hrs by Geimsa staining-based assay; assay type: functional, organism-based; conditions: RKL9, 24 h
In short: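 P. falciparum RKL9 in continuous culture in human B(+) RBC, parasitemia adjusted to 1-1.5%, RPMI 1640 with 10% AB(+) serum. Two-fold serial dilutions, compounds in ethanol (final ≤0.5%), 24 h at 37 °C, duplicate wells. Schizonts per 100 asexual parasites counted on Giemsa smears; % schizont maturation inhibition = (1 − Nt/Nc) × 100.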

Leishmania aethiopica [10] = assay: Ratio of amphotericin IC50 to compound IC50 for promastigote stage of Leishmania aethiopica; assay type: functional
Leishmania aethiopica [11] = assay: Ratio of miltefosine IC50 to compound IC50 for promastigote stage of Leishmania aethiopica; assay type: functional

Row | SMILES | Activity (Mus musculus [1]) | Activity (Plasmodium berghei [2]) [%] | Activity (Mus musculus [3]) | MTD [4] [mg/kg] | Activity (Plasmodium berghei [5]) [%] | IC50 (Leishmania aethiopica [6]) [µg/mL] | IC50 (Leishmania aethiopica [7]) [µg/mL] | Survival (Plasmodium berghei [8]) [days] | Activity (Mus musculus [9]) | pIC50 (Plasmodium falciparum) | Ratio IC50 (Leishmania aethiopica [10]) | Ratio IC50 (Leishmania aethiopica [11])
1 | O=[N+]([O-])c1ccc(-c2nn(-c3ccc(Br)cc3)cc2/C=N/NC(=S)Nc2ccccc2)cc1 | Non-toxic | 94.19 | Non-toxic | 300 | 5 | 0.0214 (≈ 0.041 µM) | 0.21 (≈ 0.403 µM) | 14.84 | Non-toxic | 7.42 | – | –
2 | O=C1CS/C(=N/N=C/c2cn(-c3ccc(Br)cc3)nc2-c2ccc([N+](=O)[O-])cc2)N1c1ccccc1 | Non-toxic | 97.67 | Non-toxic | 300 | 2 | 0.0224 (≈ 0.0399 µM) | 0.19 (≈ 0.338 µM) | 16.44 | Non-toxic | 7.41 | – | –
3 | O=C(/C=C/c1cn(-c2ccc(Br)cc2)nc1-c1ccc([N+](=O)[O-])cc1)c1ccccc1 | Non-toxic | 96.51 | Non-toxic | 300 | 3 | 1.08 (≈ 2.28 µM) | 1.22 (≈ 2.57 µM) | 16.22 | Non-toxic | 7.41 | – | –
4 | CC(=O)N(C1=NN(C(C)=O)C(c2cn(-c3ccc(Br)cc3)nc2-c2ccc([N+](=O)[O-])cc2)S1)c1ccccc1 (stereo unspecified) | Non-toxic | 86.05 | Non-toxic | 300 | 12 | 0.0142 (≈ 0.0235 µM) | 0.13 (≈ 0.215 µM) | 16.86 | Non-toxic | – | 3 | 225
5 | CC(=O)N1N=C(c2ccccc2)CC1c1cn(-c2ccc(Br)cc2)nc1-c1ccc(C)cc1 (stereo unspecified) | Non-toxic | 96.51 | Non-toxic | 300 | 3 | 3.02 (≈ 6.05 µM) | 2.77 (≈ 5.55 µM) | 16.4 | Non-toxic | 7.43 | – | –
6 | Cc1ccc(-c2nn(-c3ccc(Br)cc3)cc2/C=N/N=C2/SCC(=O)N2c2ccccc2)cc1 | Non-toxic | 95.35 | Non-toxic | 300 | 4 | 0.0341 (≈ 0.0643 µM) | 0.32 (≈ 0.603 µM) | 16.86 | Non-toxic | 7.44 | – | –
7 | Cc1ccc(-n2cc(/C=N/N=C3/SCC(=O)N3c3ccccc3)c(-c3ccc([N+](=O)[O-])cc3)n2)cc1 | Non-toxic | 96.51 | Non-toxic | 300 | 3 | 0.0201 (≈ 0.0405 µM) | 0.28 (≈ 0.564 µM) | 16.62 | Non-toxic | 7.40 | – | –
8 | Cc1ccc(-c2nn(-c3ccc(C)cc3)cc2/C=N/N=c2/scc(-c3ccc(Br)cc3)n2-c2ccccc2)cc1 | Non-toxic | 97.67 | Non-toxic | 300 | 2 | 0.0311 (≈ 0.0514 µM) | 0.3 (≈ 0.496 µM) | 16.84 | Non-toxic | 7.38 | – | –
9 | O=[N+]([O-])c1ccc(-c2nn(-c3ccc(Br)cc3)cc2C2CC(c3ccccc3)=NN2)cc1 (stereo unspecified) | Non-toxic | 95.35 | Non-toxic | 300 | 4 | 2.12 (≈ 4.35 µM) | 1.11 (≈ 2.27 µM) | 17.6 | Non-toxic | 7.38 | – | –
10 | Cc1ccc(-n2cc(/C=N/NC(=S)Nc3ccccc3)c(-c3ccc([N+](=O)[O-])cc3)n2)cc1 | Non-toxic | 94.19 | Non-toxic | 300 | 5 | 0.0241 (≈ 0.0528 µM) | 0.23 (≈ 0.504 µM) | 14 | Non-toxic | 7.42 | – | –

From ChEMBL document CHEMBL3414483, “New heterocyclic hybrids of pyrazole and its bioisosteres: design, synthesis and biological evaluation as dual acting antimalarial-antileishmanial agents” (Eur J Med Chem, 2015)
